Each structure is given as a SMILES string. Activity calls are given as the source filed them. The calls are words filed in the database; no cut-off is given here.

The test system of series [1] is UMSCC14A. As to the kind of experiment: Cytotoxicity against human UMSCC14A cells at 1.25 to 80 uM up to 48 hrs by ATP-based luminescent proliferation assay. Type of series: functional, cell-based. Put shortly: (§1)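 Floor-of-mouth OSCC lines (UMSCC1, UMSCC14A) and nonmalignant primary human epidermal keratinocytes were treated at 1.25–80 μM for 24 and 48 h. Growth was measured by ATP-based luminescent proliferation assay, and OSCC vs keratinocytes was compared by two-way ANOVA.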

Series [2] relates to MEF. Briefly: Activation of unfolded protein response in Atf4-deficient mouse MEF assessed as effect on Puma expression at 40 uM after 6 hrs by qRT-PCR analysis. Format: functional, cell-based. Put shortly: (§2)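 Atf4-null murine embryonic fibroblasts and wildtype littermate controls were exposed to 40 μM for 6 h, with 2.5 μg/mL tunicamycin as comparator. cDNA libraries were made from the cells, and Noxa, Puma and Trb3 transcripts were quantified by qRT-PCR.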

Series [3] deals with MEF. As to the kind of experiment: Activation of unfolded protein response in Atf4-deficient mouse MEF assessed as effect on Noxa expression at 40 uM after 6 hrs by qRT-PCR analysis. Format: functional, cell-based. Put shortly:
as §2
In general terms: In qPCR the cycle at which signal appears reflects the starting amount.

Series [4] in a line: Cytotoxicity against human HEK cells at 1.25 to 80 uM after 48 hrs by ATP-based luminescent proliferation assay. Format: cell-based. The method, boiled down: as §1
Series [5] relates to UMSCC1. Briefly: Cytotoxicity against human UMSCC1 cells at 1.25 to 80 uM up to 48 hrs by ATP-based luminescent proliferation assay. Format: functional, cell-based. Put shortly: as §1
Series [6] in a line: Cytotoxicity against human HEK cells at 1.25 to 80 uM after 24 hrs by ATP-based luminescent proliferation assay. Format: cell-based. Put shortly: as §1
For series [7], the system named is MEF. As to the kind of experiment: Activation of unfolded protein response in Atf4-deficient mouse MEF assessed as effect on Trb3 expression at 40 uM after 6 hrs by qRT-PCR analysis. Type of series: functional, cell-based. Put shortly:
as §2

Series [8] deals with UMSCC14A. As to the kind of experiment: Activation of unfolded protein response in human UMSCC14A cells assessed as increase of CHOP expression at 40 uM after 6 to 12 hrs by qRT-PCR analysis. Format: functional, cell-based.
The test system of series [9] is UMSCC14A. Briefly: Activation of unfolded protein response in human UMSCC14A cells assessed as increase of GADD34 expression at 40 uM after 6 to 12 hrs by qRT-PCR analysis. Type of series: functional, cell-based.
The subject of series [10] is MEF. As to the kind of experiment: Antiproliferative activity against Atf4-deficient mouse MEF after 16 hrs by ATP-based luminescent proliferation assay. Format: functional, cell-based. The method, boiled down:
(§3)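 Atf4−/− and Chop−/− murine embryonic fibroblasts, each with wildtype littermate controls, were dosed across a concentration series for 16 h. Proliferation was read by ATP-based luminescence, and wildtype vs null was compared by two-way ANOVA (dose, interaction).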

Series [11] has as its system MEF. As to the kind of experiment: Antiproliferative activity against Chop-deficient mouse MEF after 16 hrs by ATP-based luminescent proliferation assay. Type of series: functional, cell-based. Put shortly:
as §3

The test system of series [12] is UMSCC14A. As to the kind of experiment: Activation of unfolded protein response in human UMSCC14A cells assessed as increase of ATF3 expression at 40 uM after 6 to 12 hrs by qRT-PCR analysis. Type of series: functional, cell-based.
Series [13] deals with UMSCC1. As to the kind of experiment: Activation of unfolded protein response in human UMSCC1 cells assessed as increase of CHOP expression at 40 uM after 6 to 12 hrs by qRT-PCR analysis. Format: functional, cell-based. The method, boiled down:
(§4)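 UMSCC1 oral squamous carcinoma cells were treated for 6 or 12 h, and UPR marker transcripts were quantified by qRT-PCR.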

The nature of series [14]: Activation of unfolded protein response in human UMSC23 cells assessed as increase of GADD34 expression at 40 uM after 6 to 12 hrs by qRT-PCR analysis. Format: functional, cell-based.
Series [15] is described as follows: Activation of unfolded protein response in human UMSC23 cells assessed as increase of spliced XBP1 expression at 40 uM after 6 to 12 hrs by qRT-PCR analysis. Type of series: functional, cell-based.
Series [16] can be described thus: Activation of unfolded protein response in human UMSC23 cells assessed as increase of CHOP expression at 40 uM after 6 to 12 hrs by qRT-PCR analysis. Format: functional, cell-based.
Series [17] concerns UMSCC14A. As to the kind of experiment: Activation of unfolded protein response in human UMSCC14A cells assessed as increase of spliced XBP1 expression at 40 uM after 6 to 12 hrs by qRT-PCR analysis. Format: functional, cell-based.
Series [18] has as its system UMSCC1. Briefly: Activation of unfolded protein response in human UMSCC1 cells assessed as increase of GADD34 expression at 40 uM after 6 to 12 hrs by qRT-PCR analysis. Format: functional, cell-based. Put shortly:
as §4

In series [19] the test system is MEF. Briefly: Antiproliferative activity against mouse MEF harboring eIF2-alpha (Ser51Ala) mutant after 16 hrs by ATP-based luminescent proliferation assay. Type of series: functional, cell-based.
Series [20] has as its system UMSCC1. Briefly: Activation of unfolded protein response in human UMSCC1 cells assessed as increase of ATF3 expression at 40 uM after 6 to 12 hrs by qRT-PCR analysis. Type of series: functional, cell-based. The method, boiled down:
as §4

Series [21] deals with UMSCC14A. As to the kind of experiment: Activation of unfolded protein response in human UMSCC14A cells assessed as increase of BiP/GRP78 expression at 40 uM after 6 to 12 hrs by qRT-PCR analysis. Format: functional, cell-based.
Series [22] concerns UMSCC1. As to the kind of experiment: Activation of unfolded protein response in human UMSCC1 cells assessed as increase of spliced XBP1 expression at 40 uM after 6 to 12 hrs by qRT-PCR analysis. Type of series: functional, cell-based. Put shortly: as §4
Series [23] is described as follows: Activation of unfolded protein response in human UMSC23 cells assessed as increase of ATF3 expression at 40 uM after 6 to 12 hrs by qRT-PCR analysis. Type of series: functional, cell-based.
The subject of series [24] is UMSCC1. As to the kind of experiment: Activation of unfolded protein response in human UMSCC1 cells assessed as increase of BiP/GRP78 expression at 40 uM after 6 to 12 hrs by qRT-PCR analysis. Format: functional, cell-based. Put shortly: as §4
Series [25] can be described thus: Activation of unfolded protein response in human UMSC23 cells assessed as increase of BiP/GRP78 expression at 40 uM after 6 to 12 hrs by qRT-PCR analysis. Type of series: functional, cell-based.

Take `COC(=O)N[C@H]1[C@@H](C)O[C@@H](O[C@H]2C/C=C(\C)[C@@H]3C=C[C@@H]4[C@@H](O[C@H]5C[C@@H](O[C@H]6C[C@@H](O)[C@@H](O[C@@H]7C[C@@H](O)[C@@H](OC)[C@H](C)O7)[C@H](C)O6)[C@@H](O)[C@H](C)O5)[C@@H](C)C[C@H](C)[C@H]4[C@]3(C)C(=O)C3=C(O)[C@@]4(C[C@@H](C)C(CO)=C[C@H]4/C=C/2C)OC3=O)C[C@]1(C)[N+](=O)[O-]`: the result in the series on UMSCC14A [1] and with UMSCC1 [5] was Active. Further, the result in the series with MEF [2], with MEF [3] and in the series with MEF [7] was inactive. For the same compound, the Activity entry in series [4] is on record as “Toxic”; in [6], “Non-toxic”.

As for `COC(=O)N[C@H]1[C@@H](C)O[C@@H](O[C@H]2C/C=C(\C)[C@@H]3C=C[C@@H]4[C@@H](O[C@H]5C[C@@H](O[C@H]6C[C@@H](O)[C@@H](O)[C@H](C)O6)[C@@H](O)[C@H](C)O5)[C@@H](C)C[C@H](C)[C@H]4[C@]3(C)C(=O)C3=C(O)[C@@]4(C[C@@H](C)C(C)=C[C@H]4/C=C/2C)OC3=O)C[C@]1(C)[N+](=O)[O-]`, the outcome (in the series on UMSCC14A [8]; with UMSCC14A [9]; with UMSCC14A [1]; with UMSCC14A [12]; in the series with UMSCC1 [13]; in [14]) was Active. Besides, the result (in series [15]; in [16]; with UMSCC14A [17]; with UMSCC1 [18]; in the series with UMSCC1 [20]; in the series on UMSCC14A [21]) was Active. Moreover, the outcome (in the series with UMSCC1 [22]; in [23]; in the series with UMSCC1 [24]; in the series on UMSCC1 [5]; in series [25]) was Active. For the same compound, the result in the series with MEF [10], in the series with MEF [11], in the series on MEF [2], with MEF [3], in the series on MEF [19] and in the series with MEF [7] was inactive. The Activity result in [6] is “Non-toxic”.

In the case of `COC(=O)N[C@H]1[C@@H](C)O[C@@H](O[C@H]2C/C=C(\C)[C@@H]3C=C[C@@H]4[C@@H](O[C@H]5C[C@@H](O[C@H]6C[C@@H](O)[C@@H](O[C@@H]7C[C@@H](O)[C@@H](OC)[C@H](C)O7)[C@H](C)O6)[C@@H](O)[C@H](C)O5)[C@@H](C)C[C@H](C)[C@H]4[C@]3(C)C(=O)C3=C(O)[C@@]4(C[C@@H](C)C(C)=C[C@H]4/C=C/2C)OC3=O)C[C@]1(C)[N+](=O)[O-]`, the result with UMSCC14A [1] and with UMSCC1 [5] was Active. The values for the Activity result in [4] and in series [6] were “Toxic” and “Non-toxic”, respectively.

Regarding `COC(=O)N[C@H]1[C@@H](C)O[C@@H](O[C@H]2C/C=C(\C)[C@@H]3C=C[C@@H]4[C@@H](O[C@H]5C[C@@H](O[C@H]6C[C@@H](O)[C@@H](O[C@@H]7C[C@@H](O)[C@@H](OC)[C@H](C)O7)[C@H](C)O6)[C@@H](O)[C@H](C)O5)[C@@H](C)C[C@H](C)[C@H]4[C@]3(C)C(=O)C3=C(O)[C@@]4(C[C@@H](C)C(CO)=C[C@H]4/C=C/2C)OC3=O)C[C@]1(C)O`, the result with UMSCC14A [1] and with UMSCC1 [5] was Active. Also, in [6], the Activity entry is on record as “Non-toxic”.

These data come from ChEMBL document CHEMBL3621187, “Novel Lobophorins Inhibit Oral Cancer Cell Growth and Induce Atf4- and Chop-Dependent Cell Death in Murine Fibroblasts” (ACS Med Chem Lett, 2015).
